We go through one compound from ChEMBL document CHEMBL1148425, “New fatty acid oxidation inhibitors with increased potency lacking adverse metabolic and electrophysiological properties” (Bioorg Med Chem Lett, 2004).

Series [1] is filed under the species Cavia porcellus. The series is described as follows: Electrophysiological effect on isolated guinea pig heart as change in S-H interval at 3 uM. Format: functional.
A short description of series [2]: Oral bioavailability in rat (dose 2 mg/kg). The conditions noted are these: in vivo. It is filed as ADME, organism-based.
The species named for series [3] is Cavia porcellus. The experiment in a line: Electrophysiological effect on isolated guinea pig heart as change in H-V interval at 3 uM. It is filed as functional.
Series [4] is filed under the species Cavia porcellus. The experiment in a line: Electrophysiological effect on isolated guinea pig heart as change in coronary perfusion pressure at 3 uM. Format: functional.
Series [5] can be described thus: Half life in rat after 1 mg/kg i.v. administration. It is filed as ADME, organism-based. More on the design: dose 1 mg/kg, route intravenous. The conditions noted are these: in vivo, iv.
A short description of series [6]: Volume of distribution of compound in rat after 1 mg/kg i.v. administration. Format: ADME, organism-based. Details: dose 1 mg/kg, route intravenous. The conditions noted are these: in vivo, iv, read-out: Vdss.
Series [7] in a line: Metabolic stability (% remaining at 30 mins) in human S9. Format: ADME. The conditions noted are these: human S9 fraction. The procedure, abridged: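 Incubated 30 min with human liver S9 (2 mg/mL protein, NADH added), n=2. Reported as % parent remaining.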
In a further series the target is T1, Cytochrome P450 1A2 (Homo sapiens, UniProt P05177).
T1 sequence (P05177 whole entry): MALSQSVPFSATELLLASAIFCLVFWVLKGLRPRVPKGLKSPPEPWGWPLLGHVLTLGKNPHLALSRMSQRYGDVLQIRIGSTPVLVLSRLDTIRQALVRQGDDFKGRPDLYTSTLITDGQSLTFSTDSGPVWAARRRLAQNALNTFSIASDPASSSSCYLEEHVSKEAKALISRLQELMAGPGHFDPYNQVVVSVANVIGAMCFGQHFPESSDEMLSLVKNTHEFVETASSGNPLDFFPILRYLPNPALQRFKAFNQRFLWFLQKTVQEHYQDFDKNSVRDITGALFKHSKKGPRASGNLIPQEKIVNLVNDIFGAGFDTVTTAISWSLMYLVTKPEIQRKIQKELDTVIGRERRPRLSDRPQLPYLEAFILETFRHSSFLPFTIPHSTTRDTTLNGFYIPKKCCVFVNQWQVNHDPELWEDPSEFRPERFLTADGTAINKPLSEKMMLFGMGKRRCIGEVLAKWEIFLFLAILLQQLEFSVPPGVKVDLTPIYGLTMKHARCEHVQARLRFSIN
The experiment in a line: Inhibition of human cytochrome P450 1A2.

The nature of series [8]: Time to reach maximum concentration in rat after 2 mg/kg peroral administration. Format: ADME, organism-based. More on the design: dose 2 mg/kg, route oral. The conditions noted are these: in vivo, po.
Another series deals with Cytochrome P450 3A4 (Homo sapiens, UniProt P08684). The series is described as follows: Inhibition of human cytochrome P450 3A4.
Series [9] can be described thus: Total concentration in rat after 2 mg/kg peroral administration in 24 hours. It is filed as ADME, organism-based. Details: dose 2 mg/kg, route oral. The conditions noted are these: in vivo, po.
Series [10] in a line: Maximum concentration in rat after 2 mg/kg peroral administration. It is filed as ADME, organism-based. More on the design: dose 2 mg/kg, route oral. The conditions noted are these: in vivo, po.
A short description of series [11]: Total concentration in rat after 1 mg/kg i.v. administration in 24 hours. Format: ADME, organism-based. The conditions noted are these: in vivo, iv. Details: dose 1 mg/kg, route intravenous.
The nature of series [12]: Half life in rat after 2 mg/kg peroral administration. It is filed as ADME, organism-based. Details: dose 2 mg/kg, route oral. The conditions noted are these: in vivo, po.
A short description of series [13]: Clearance of compound in rat after 1 mg/kg i.v. administration. More on the design: dose 1 mg/kg, route intravenous. Format: ADME, organism-based. The conditions noted are these: plasma, iv, read-out: Clp.
Another series has as its target Cytochrome P450 2C9 (Homo sapiens, UniProt P11712). The series is described as follows: Inhibition of cytochrome P450 2C9 (human).

Bounds are passed on as bounds.

Cytochrome P450 3A4, sequence (P08684 whole entry): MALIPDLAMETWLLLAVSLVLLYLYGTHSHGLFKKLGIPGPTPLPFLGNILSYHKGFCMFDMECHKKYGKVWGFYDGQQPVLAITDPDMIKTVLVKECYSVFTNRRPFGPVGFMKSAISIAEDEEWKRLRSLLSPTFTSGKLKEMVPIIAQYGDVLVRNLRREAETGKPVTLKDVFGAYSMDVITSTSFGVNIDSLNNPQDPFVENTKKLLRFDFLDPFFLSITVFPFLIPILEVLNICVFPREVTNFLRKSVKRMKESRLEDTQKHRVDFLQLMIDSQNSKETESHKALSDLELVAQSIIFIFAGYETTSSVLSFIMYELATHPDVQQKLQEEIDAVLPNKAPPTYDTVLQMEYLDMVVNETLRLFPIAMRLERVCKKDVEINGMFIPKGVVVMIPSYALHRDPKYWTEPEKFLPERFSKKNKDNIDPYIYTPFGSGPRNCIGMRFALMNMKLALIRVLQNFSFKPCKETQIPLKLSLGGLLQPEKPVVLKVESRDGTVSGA
Cytochrome P450 2C9, sequence (P11712 whole entry): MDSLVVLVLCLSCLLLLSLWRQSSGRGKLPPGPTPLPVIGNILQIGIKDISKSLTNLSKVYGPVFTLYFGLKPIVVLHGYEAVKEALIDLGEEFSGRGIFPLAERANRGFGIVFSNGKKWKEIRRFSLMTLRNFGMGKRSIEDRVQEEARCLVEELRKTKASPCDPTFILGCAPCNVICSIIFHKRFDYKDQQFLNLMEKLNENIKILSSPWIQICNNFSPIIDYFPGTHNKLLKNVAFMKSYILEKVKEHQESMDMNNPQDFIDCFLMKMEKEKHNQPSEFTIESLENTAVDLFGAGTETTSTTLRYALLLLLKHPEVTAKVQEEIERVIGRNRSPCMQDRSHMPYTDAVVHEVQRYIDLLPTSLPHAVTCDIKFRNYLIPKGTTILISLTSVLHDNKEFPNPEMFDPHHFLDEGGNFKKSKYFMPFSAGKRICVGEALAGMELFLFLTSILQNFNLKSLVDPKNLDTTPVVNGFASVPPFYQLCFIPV

As to `Cc1nc2cc(OC[C@H](O)CN3CCN(CC(=O)Nc4c(C)cccc4C)CC3)ccc2s1`, the “Delta S-H” value in the series filed under Cavia porcellus [1] is on record as 3 ms. In addition, the bioavailability (commonly dose-corrected exposure relative to a reference, in per cent) in [2] worked out at 19.5%. Further, the “Delta H-V” value in the series listed under Cavia porcellus [3] amounted to 4 ms. Moreover, the “Delta CPP” value in the series filed under Cavia porcellus [4] is given as -8 mmHg. Moreover, the values for the half-life in [5] and in [12] were 1.4 h and 1.2 h, respectively. The Vd in [6] was determined as 6.2 L/kg. In addition, the share remaining (as a rule, what is left of the initial amount, in per cent) at 0.5 h in series [7] amounted to 50%. Also, the IC50 (commonly the concentration at which inhibition is half-maximal) against Cytochrome P450 1A2 was above 100 µM; against Cytochrome P450 3A4 it was 23 µM; against Cytochrome P450 2C9, above 100 µM. Also, the Tmax (usually the time at which the peak concentration occurs) in series [8] was 0.83 h. The AUC (commonly concentration integrated over time) at 24 h came out at 61.1 ng·h/mL in series [9] and 313 ng·h/mL in series [11]. Further, in [10], the concentration peaked (Cmax) at 26.1 ng/mL. Also, the clearance in series [13] came to 54.5 mL/min/kg.
